Screening results (PubChem BioAssay)
CHO parental Ca: counter-screen for OX1R antagonists: effect in parental CHO cells; 0.63% of 330,000 active; parental CHO-K1, ATP-induced calcium, Fluo-8 fluorescence; inhibition, % at 5.6 µM; AID 463079;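 active = inhibition above that plate's mean sample inhibition plus 3 SD, cut at about 26% in these data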
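Assay system: untransfected parental CHO cell line. Also added: ATP agonist challenge. Dosing: one dose, 5.6 µM nominal. Measured by: Fluo-8 fluorescence. Read-out: % inhibition. Benchmarks: ATP wells versus no-ATP DMSO wells. Repeats: no replicates.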
OX1R antag-1: blocks the human orexin 1 receptor; O43613; inhibition, % at 6.6 µM; AID 485270; OX1R-expressing cells, FRET antagonist read-out; 1.8% of 330,000 active; in the data active = inhibition mostly above about 38%, no sharp cut-off; inactive = mostly below about 40%
GalR3 antagonist: human GalR3 antagonism; inhibition, % at 3 µM; O60755; HEK293 GalR3-CNG cAMP membrane potential fluorescence; galR3 body fused to GalR1 C-terminus; 0.44% of 360,000 active; AID 651719;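 active = inhibition above the screen-wide average plus 3 SD, cut at about 13% in these data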;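 also: forskolin and galanin both at EC90 stimulate the cells; cAMP rise reported by CNG channel membrane potential dye signal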
Target sequence (O60755 1-299 limits assumed): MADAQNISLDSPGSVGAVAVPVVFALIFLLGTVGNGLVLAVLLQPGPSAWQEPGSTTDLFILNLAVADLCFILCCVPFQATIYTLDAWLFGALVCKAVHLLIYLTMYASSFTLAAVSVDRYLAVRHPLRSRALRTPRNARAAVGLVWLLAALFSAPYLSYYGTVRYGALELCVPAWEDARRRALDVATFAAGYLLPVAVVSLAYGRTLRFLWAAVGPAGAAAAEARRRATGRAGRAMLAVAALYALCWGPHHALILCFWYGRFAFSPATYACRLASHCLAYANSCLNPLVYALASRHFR
GPR7 antagonist: antagonists of human GPR7 (neuropeptides B/W receptor 1). P48145. GPR7-expressing cells, fluorescence antagonist assay. inhibition, % at 4.4 µM. 1.1% of 290,000 active. AID 1861; in the data active = inhibition above about 16%, passing the limit was not always enough;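 also: cells stimulated with the agonist NPW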
OX1R antag-2: antagonists of human orexin 1 receptor. 0.43% of 330,000 active. CHO/OX1R cells, Fluo-8 calcium fluorescence, orexin A. inhibition, % at 5 µM. O43613;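 active = inhibition above its plate's threshold, mean inhibition of all tested compounds on the plate plus 3 SD, cut at about 37% in these data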
Of the large screens only hits and unclear results are named; the others gave an inactive call. The list is not random: actives were taken first. Their share in the collection is about 3.1%.

O=C(CSc1cccc[n+]1[O-])c1cc2ccccc2o1	OX1R antag-1 72.3 (no result: GalR3 antagonist)
COc1cccc(-c2ccc(NC(=O)C3CCCN(Cc4cnn(C(C)C)c4)C3)cc2)c1 (stereo not given)	GPR7 antagonist 20.2
CCOC(=O)N1CCN(c2cc(NCCC(=O)O)c3c4c(onc24)-c2ccccc2C3=O)CC1	OX1R antag-1 73.5 (no result: GalR3 antagonist)
CCn1c(CNc2cccc(Cl)c2)nnc1SCc1ccccc1	GPR7 antagonist 19
Cc1cc(NC(=O)CCc2c[nH]c3ccccc23)ccc1Nc1cccnc1	none (no result: CHO parental Ca, OX1R antag-1, GPR7 antagonist, OX1R antag-2)
C/C(=N\NC(=O)c1ccc([N+](=O)[O-])cc1)c1cccc([N+](=O)[O-])c1	OX1R antag-1 64
O=C(CSc1nnc(-c2c[nH]c3ccccc23)n1CC1CCCO1)Nc1ccc2c(c1)OCCO2 (stereo not given)	none
Cn1c(=O)c2[nH]c(CCCCCc3nc4ccccc4[nH]3)nc2n(C)c1=O	none (no result: CHO parental Ca, OX1R antag-1, GPR7 antagonist, OX1R antag-2)
COc1ccc2[nH]c3c(c2c1)CCn1c-3nc2ccccc2c1=O	OX1R antag-1 47 (no result: GalR3 antagonist)
CS(=O)(=O)Nc1cccc(C2=NN(S(=O)(=O)c3ccc(F)cc3)C(c3cccs3)C2)c1 (stereo not given)	GPR7 antagonist 19
COc1ccc(CCNC(=O)Cc2ccc(OCc3ccccc3)c(OC)c2[N+](=O)[O-])cc1OCc1ccccc1	CHO parental Ca 45.6
CCc1ccc(OCC(=O)NNC(=O)CNC(=O)c2ccc(Br)o2)cc1	none (no result: GPR7 antagonist)
CCOc1ccc(Nc2ccc([N+](=O)[O-])c3nonc23)cc1	none
Cc1cc(N2CCOCC2)nc2ccccc12	none
CCN1C(=O)c2ccc(C(=O)NCc3ccco3)cc2C1=O	none
O=C(NCCc1ccccc1O)c1cc2c(cc1[N+](=O)[O-])OCO2	none (no result: CHO parental Ca, OX1R antag-1, GPR7 antagonist, OX1R antag-2)
CCCC(=O)Nc1ccc(-c2cn3cccnc3n2)cc1	none
O=C(CSc1nn(-c2ccccc2)c(=S)s1)Nn1cnnc1	none
Cc1cc(C)c(C(=O)COC(=O)Cn2c(C)csc2=O)cc1C	none
O=C(CSc1nc2ccc(Cl)cc2[nH]1)c1c[nH]c2ccccc12	OX1R antag-1 41
CCNc1ccc(S(=O)(=O)NCCN(C)C)cc1[N+](=O)[O-]	none
Cn1nc(-c2ccc(Cl)cc2)nc2c(=O)n(C)c(=O)nc1-2	OX1R antag-1 91.0 (no result: GalR3 antagonist)
O=C(Nc1cnn(Cc2ccc(Cl)cc2)c1)c1cccs1	none
COc1ccc(Cl)cc1NC(=O)CN(C)C(=O)c1ccc(-n2nc(C)cc2C)cc1	none (no result: GPR7 antagonist)
CC(C)CNC(=S)N1CCN(c2nc3ccccc3s2)CC1	CHO parental Ca 71.7
O=C(c1ccccc1)c1ccc(OCC(O)CNCc2ccc(F)cc2)cc1 (stereo not given)	none (no result: CHO parental Ca, OX1R antag-1, OX1R antag-2)
COc1ccc(C2CC(=O)c3c([nH]c(C(=O)OC(C)C)c3C)C2)cc1OC (stereo not given)	none
O=C(CCCN1C(=O)/C(=C/c2cccs2)SC1=S)Nc1ccccc1O	OX1R antag-1 60.9
CCOc1ccc(NC(=O)Cn2nnc(-c3ccc(C(N)=O)cc3)n2)cc1S(=O)(=O)N1CCCC1	none (no result: CHO parental Ca, OX1R antag-1, GPR7 antagonist, OX1R antag-2)
COc1ccc(CNC(=O)[C@@H](Cc2ccccc2)NC(=O)[C@H]2O[C@@H](n3cnc4c(=O)[nH]c(N)nc43)[C@H](O)[C@@H]2O)cc1	none (no result: CHO parental Ca, OX1R antag-1, GPR7 antagonist, OX1R antag-2)
O=C(Cc1cccs1)N(CC1CCCO1)C1(C(=O)NC2CCCC2)CCCCC1 (stereo not given)	GPR7 antagonist 37.3
CC(=O)c1cccc(NC(=O)c2ccc([N+](=O)[O-])o2)c1	OX1R antag-1 57 (no result: GPR7 antagonist)
CC(Oc1ccc(Cl)cc1Cl)c1nc(-c2ccc(NC(=O)c3ccncc3)cc2)no1 (stereo not given)	CHO parental Ca 43.2
COc1ccc(Cl)cc1C(=O)CSc1nnnn1C1CCCCC1	CHO parental Ca 52, OX1R antag-1 52
CC1CCCCC1NC(=O)CN(C)S(=O)(=O)c1cccc2cccnc12 (stereo not given)	none
COc1cccc(NC(=O)CN(C)C(=O)c2cn(-c3ccccc3)nc2-c2cccs2)c1	OX1R antag-1 51.0 (no result: GPR7 antagonist)
CC(=O)Nc1ccc(S(=O)(=O)O)c(OC(C)=O)c1	none (no result: CHO parental Ca, OX1R antag-1, GPR7 antagonist, OX1R antag-2)
O=C1c2ccccc2S(=O)(=O)c2cc(N3CCOCC3)ccc21	OX1R antag-1 56 (no result: GPR7 antagonist)
O=[N+]([O-])c1ccc(/C=N/Nc2ccc3ccccc3c2)o1	CHO parental Ca 42.5
Clc1ccc(C[n+]2cc(-c3ccccc3)n3c2CCCCC3)c(Cl)c1	GPR7 antagonist 28.9
CC1=C(C)/C(=N\OS(=O)(=O)c2ccccc2)C=CC1=O	CHO parental Ca 65, OX1R antag-1 150, GPR7 antagonist 58, OX1R antag-2 74 (no result: GalR3 antagonist)
Nn1c(SCC(=O)Nc2ccc3c(c2)OCCO3)nnc1C(F)(F)F	GPR7 antagonist 13.9
Cc1cc(C(=O)Nc2ccc(N3CCCC3)c(Cl)c2)ccc1[N+](=O)[O-]	OX1R antag-1 55
O=C(Cc1cccc2ccccc12)NC(NC(=S)Nc1ccccc1Cl)C(Cl)(Cl)Cl (stereo not given)	none
